Measurements reported in ChEMBL document CHEMBL1139941, “Development of 6-benzyl substituted 4-aminocarbonyl-1,4-diazepane-2,5-diones as orally active human chymase inhibitors” (Bioorg Med Chem Lett, 2007).
Values belong to the compound of their own block, whether it stands above or below them.

Legend:
[1] = Stability in aqueous solution in pH 7 at 10 uM; type: physicochemical
How it was run: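 Compound at 10 µM incubated at 37 °C in 0.1 M phosphate buffer, pH 7.0, sampled at 0, 4 and 8 h; fraction remaining quantified by HPLC and reported as half-life.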

Mus musculus [2] = test: Inhibition of DNFB-induced ear edema in mouse chronic dermatitis model at 10 mg/kg, po after 24 hrs relative to control; type: functional
How it was run: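 Mouse chronic dermatitis model: DNFB painted repeatedly; compound dosed orally at 10 mg/kg once daily throughout the experimental period. Ear thickness read 24 h after the sixth DNFB painting; inhibition ratio calculated versus vehicle, significance by Student's t test.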

[3] = Inhibition of human elastase
Cathepsin G = molecular target: T1, Cathepsin G (Homo sapiens, UniProt P08311); test: Inhibition of human cathepsin G
T1 sequence (P08311 whole entry): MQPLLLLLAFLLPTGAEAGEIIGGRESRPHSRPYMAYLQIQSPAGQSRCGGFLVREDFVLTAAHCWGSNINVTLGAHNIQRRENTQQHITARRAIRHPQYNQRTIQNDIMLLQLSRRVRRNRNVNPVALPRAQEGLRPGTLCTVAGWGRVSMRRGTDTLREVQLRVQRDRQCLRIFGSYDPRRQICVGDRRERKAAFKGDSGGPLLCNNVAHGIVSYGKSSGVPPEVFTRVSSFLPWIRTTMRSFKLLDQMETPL

[4] = Inhibition of bovine alpha chymotrypsin; parameters: species or system Bos taurus
[5] = Inhibition of bovine trypsin; parameters: species or system Bos taurus
Chymase = molecular target: T2, Chymase (Homo sapiens, UniProt P23946); test: Inhibition of human recombinant chymase
T2 sequence (P23946 whole entry): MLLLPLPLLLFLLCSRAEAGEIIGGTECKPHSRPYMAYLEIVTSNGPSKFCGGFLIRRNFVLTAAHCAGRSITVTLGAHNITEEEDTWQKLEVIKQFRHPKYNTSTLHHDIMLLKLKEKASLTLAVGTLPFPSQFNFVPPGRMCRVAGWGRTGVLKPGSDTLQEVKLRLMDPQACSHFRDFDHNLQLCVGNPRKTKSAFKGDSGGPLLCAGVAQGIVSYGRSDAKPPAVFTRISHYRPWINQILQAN

Mus musculus [6] = test: Inhibition of DNFB-induced ear edema in mouse chronic dermatitis model at 10 mg/kg, ip after 24 hrs relative to control; type: functional; settings: route intraperitoneal
How it was run: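 Chronic dermatitis in mice induced by repeated DNFB painting; intraperitoneal dosing at 10 mg/kg once daily over the experimental period. Ear thickness measured 24 h after sixth DNFB application, expressed as inhibition ratio against vehicle group; Student's t test.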

SMILES: CC[C@@H](NC(=O)N1CC(=O)NC[C@@H](Cc2cc(Cl)ccc2OC)C1=O)c1cccc(C(=O)O)c1
- inhibition in vivo at 10 mg/kg (Mus musculus [2]): 22.9%
- half-life at 10 µM [1]: 7.4 h
- IC50 [3]: > 100 µM
- IC50 (Cathepsin G): 8 µM
- IC50 [4]: 56 µM
- IC50 [5]: > 100 µM

SMILES: C[C@]12C=CC(=O)C=C1CC[C@@H]1[C@@H]2[C@@H](O)C[C@@]2(C)[C@H]1CC[C@]2(O)C(=O)CO [PREDNISOLONE]
- inhibition in vivo at 10 mg/kg (Mus musculus [6]): 54.6%

SMILES: CC[C@@H](NC(=O)N1CC(=O)NC[C@H](Cc2cc(Cl)ccc2OC)C1=O)c1ccc(C(=O)O)c(N)c1
- inhibition in vivo at 10 mg/kg (Mus musculus [2]): 35.8%
- half-life at 10 µM [1]: 6.1 h
- IC50 [3]: > 100 µM
- IC50 (Cathepsin G): 28 µM
- IC50 [4]: 23 µM
- IC50 [5]: > 100 µM

SMILES: CC[C@@H](NC(=O)N1CC(=O)NC[C@@H](Cc2cc(Cl)ccc2OC)C1=O)c1ccc(C(=O)O)c(N)c1
- inhibition in vivo at 10 mg/kg (Mus musculus [2]): 29.7%
- half-life at 10 µM [1]: 6.7 h
- IC50 [3]: > 100 µM
- IC50 (Cathepsin G): 16 µM
- IC50 [4]: > 100 µM
- IC50 [5]: > 100 µM

SMILES: COc1ccc(Cl)cc1CC1CNC(=O)CN(C(=O)NC(c2ccccc2)c2ccccc2)C1=O (racemic)
- IC50 (Chymase): > 100 µM
- half-life at 10 µM [1]: 16.5 h

Further lines, results first:

- half-life at 10 µM [1]: 7.6 h
SMILES: CCCC(NC(=O)N1CC(=O)NCC(Cc2cc(Cl)ccc2OC)C1=O)c1ccccc1 (centres undefined)

- half-life at 10 µM [1]: 12.9 h
SMILES: COc1ccc(Cl)cc1CC1CNC(=O)CN(C(=O)NCCc2ccccc2)C1=O (racemic)

- half-life at 10 µM [1]: 6.2 h
SMILES: COc1ccc(Cl)cc1CC1CNC(=O)CN(C(=O)NC(C)c2ccccc2)C1=O (centres undefined)

- IC50 (Chymase): > 100 µM
- half-life at 10 µM [1]: > 48 h
SMILES: COc1ccc(Cl)cc1CC1CNC(=O)CN(C(=O)N(C)Cc2ccccc2)C1=O (racemic)

- half-life at 10 µM [1]: 8 h
SMILES: COc1ccc(Cl)cc1CC1CNC(=O)CN(C(=O)NC(c2ccccc2)C(C)C)C1=O (centres undefined)

- half-life at 10 µM [1]: 6.3 h
SMILES: CCC(NC(=O)N1CC(=O)NCC(Cc2cc(Cl)ccc2OC)C1=O)c1ccccc1 (centres undefined)

- half-life at 10 µM [1]: 6.8 h
SMILES: COc1ccc(Cl)cc1CC1CNC(=O)CN(C(=O)NCc2ccccc2)C1=O (racemic)
